Experiments:
L1210 = experiment: In vitro test for 50% reduction of cell number (of control) after 70 hr incubation with cultures of murine L1210 leukemia cells; assay type: functional; conditions: Mus musculus, L1210, 70 h; read-out: ID50 (the source's name)
P388 [1] = experiment: In vivo tumor cell selectivity (ILSmax values)for percentage increase in life span of treated animals over that of P388 tumor bearing untreated control animals; assay type: functional, Mus musculus
P388 [2] = experiment: Dose of drug needed to provide a percentage increase in life span of tumor-bearing mice in vivo of […]% compared to untreated controls after inoculation of 10e6 P388 leukemia cells; h=ILS of >50% could not be obtained at any dose level; assay type: functional, organism-based; conditions: Mus musculus
[3] = Binding affinity towards poly[d(A-T)] (fluorometric method); assay type: ADME
Summary of the method: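 Log R for binding to poly[d(A-T)] measured fluorometrically, corrected for quenching.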

P388 [4] = experiment: In vivo inhibition of P388 in mice for optimal (highest nonacutely toxic) dose (OD); assay type: functional, Mus musculus
Summary of the method: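 F1 (DBA/2J × C57BlJ) mice, 19-21 g, either sex, inoculated with 10^6 P388 leukemia cells on day 0. Drug given ip in 0.1 mL 30% aqueous ethanol on days 1, 5 and 9, as a solution or, at highest doses, as a sonicated suspension. Doses stepped down from a toxic level at 0.67-fold intervals. Groups of six mice; ILS relative to 20-30 controls. OD is the highest nonacutely toxic daily dose.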

[5] = Lipophilicity (Rm) (liquid chromatography); assay type: physicochemical
Summary of the method: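 Rm is measured for drug cations at pH 2 by liquid-liquid chromatography on a cellulose support.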

P388 [6] = experiment: In vivo dose of drug needed for a percentage increase of 50% in life span of tumor-bearing mice compared to untreated controls after inoculation of 10e6 P388 leukemia cells; assay type: functional, Mus musculus

| SMILES | IC50 (L1210) | Activity (P388 [1]) | D50 (P388 [2]) | Log K [3] | OD (P388 [4]) | Rm [5] | D50 (P388 [6]) |
| --- | --- | --- | --- | --- | --- | --- | --- |
| COP(=O)(Nc1ccc(Nc2c3ccccc3nc3cc([N+](=O)[O-])ccc23)cc1)OC | 74 nM | 22% | ILS not obtained | 6.73 | 8.9 mg/kg/day | 0.14 | – |
| COc1cc(NP(=O)(OC)OC)ccc1Nc1c2ccccc2nc2ccc(C)cc12 | 985 nM | 25% | ILS not obtained | 5.28 | 30 mg/kg/day | 0.55 | – |
| CNC(=O)c1cccc2c(Nc3ccc(NS(C)(=O)=O)cc3)c3ccccc3nc12 | 245 nM | 41% | ILS not obtained | 6.22 | 150 mg/kg/day | -0.1 | – |
| CS(=O)(=O)Nc1ccc(Nc2c3ccccc3nc3cc(Br)ccc23)cc1 | 16 nM | 33% | ILS not obtained | 6.93 | 100 mg/kg/day | 0.16 | – |
| COc1cc(NS(C)(=O)=O)ccc1Nc1c2ccccc2nc2c(OC)cccc12 | 40 nM | 139% | – | 5.94 | 30 mg/kg/day | 0.19 | 8 mg/kg/day |
| COc1cc(NS(C)(=O)=O)ccc1Nc1c2ccccc2nc2ccccc12 [AMSACRINE] | – | 58% | – | 5.57 | – | 0.18 | 3 mg/kg/day |
| Cc1cccc2c(Nc3ccc(NS(C)(=O)=O)cc3)c3ccccc3nc12 | 17 nM | 75% | – | 6.52 | 66 mg/kg/day | 0.07 | 50 mg/kg/day |
| COc1cc(NP(=O)(OC)OC)ccc1Nc1c2ccccc2nc2c(OC)cccc12 | 12 nM | 76% | – | 6.09 | 9 mg/kg/day | 0.47 | 6 mg/kg/day |
| CNC(=O)c1cccc2c(Nc3ccc(NS(C)(=O)=O)cc3OC)c3ccccc3nc12 | 270 nM | 127% | – | 5.54 | 30 mg/kg/day | 0.06 | 8 mg/kg/day |
| COc1cc(NP(=O)(OC)OC)ccc1Nc1c2ccccc2nc2c(C)cccc12 | 18 nM | – | – | 6.16 | 8.9 mg/kg/day | 0.44 | 3 mg/kg/day |
| CNC(=O)c1cccc2c(Nc3ccc(NP(=O)(OC)OC)cc3OC)c3ccccc3nc12 | 18 nM | – | – | 5.94 | 30 mg/kg/day | 0.28 | 13 mg/kg/day |
| COc1cccc2c(Nc3ccc(NS(C)(=O)=O)cc3)c3ccccc3nc12 | 45 nM | 58% | – | 6.24 | 150 mg/kg/day | 0.01 | 125 mg/kg/day |
| CS(=O)(=O)Nc1ccc(Nc2c3ccccc3nc3cc([N+](=O)[O-])ccc23)cc1 | 90 nM | 43% | ILS not obtained | 6.51 | 8.9 mg/kg/day | -0.18 | – |
| COP(=O)(Nc1ccc(Nc2c3ccccc3nc3cc(C)ccc23)cc1)OC | 7 nM | 84% | – | 6.77 | 20 mg/kg/day | 0.49 | 6 mg/kg/day |
| COP(=O)(Nc1ccc(Nc2c3ccccc3nc3c(C)cccc23)cc1)OC | 9 nM | – | – | 6.75 | 20 mg/kg/day | 0.46 | 9 mg/kg/day |
| CS(=O)(=O)Nc1ccc(Nc2c3ccccc3nc3ccccc23)cc1 | 35 nM | 102% | – | – | 150 mg/kg/day | 0 | 35 mg/kg/day |
| COc1cc(NP(=O)(OC)OC)ccc1Nc1c2ccccc2nc2cc(Br)ccc12 | 5 nM | 83% | – | 6.44 | 13.3 mg/kg/day | 0.57 | 4 mg/kg/day |
| Cc1ccc2nc3ccccc3c(Nc3ccc(NS(C)(=O)=O)cc3)c2c1 | 680 nM | 39% | ILS not obtained | 5.7 | 100 mg/kg/day | 0.14 | – |

| SMILES | IC50 (L1210) | Activity (P388 [1]) | D50 (P388 [2]) | Log K [3] | OD (P388 [4]) | Rm [5] | D50 (P388 [6]) |
| --- | --- | --- | --- | --- | --- | --- | --- |
| COc1cc(NS(C)(=O)=O)ccc1Nc1c2ccccc2nc2ccc(C)cc12 | 1400 nM | 34% | ILS not obtained | 5.35 | 69 mg/kg/day | 0.4 | – |
| COP(=O)(Nc1ccc(Nc2c3ccccc3nc3cc(Cl)ccc23)cc1)OC | 16 nM | 62% | – | 7 | 45 mg/kg/day | 0.46 | 35 mg/kg/day |
| CNC(=O)c1cccc2c(Nc3ccc(NP(=O)(OC)OC)cc3)c3ccccc3nc12 | 97 nM | 56% | – | 6.46 | 66 mg/kg/day | 0.18 | 60 mg/kg/day |
| COc1cc(NP(=O)(OC)OC)ccc1Nc1c2ccccc2nc2cc(Cl)ccc12 | 12 nM | 91% | – | 6.4 | 13.3 mg/kg/day | 0.61 | 5.5 mg/kg/day |
| COc1ccc2nc3ccccc3c(Nc3ccc(NP(=O)(OC)OC)cc3)c2c1 | 920 nM | 38% | ILS not obtained | 6.25 | 45 mg/kg/day | 0.29 | – |
| COP(=O)(Nc1ccc(Nc2c3ccccc3nc3cc(N)ccc23)cc1)OC | 385 nM | 58% | – | 6.9 | 5.9 mg/kg/day | 0.06 | 5 mg/kg/day |
| Cc1ccc2c(Nc3ccc(NS(C)(=O)=O)cc3)c3ccccc3nc2c1 | 8 nM | 73% | – | 6.41 | 50 mg/kg/day | 0.24 | 27 mg/kg/day |
| COP(=O)(Nc1ccc(Nc2c3ccccc3nc3cc(S(C)(=O)=O)ccc23)cc1)OC | > 1500 nM | – | ILS not obtained | 5.63 | 150 mg/kg/day | -0.14 | – |
| COc1cc(NS(C)(=O)=O)ccc1Nc1c2ccccc2nc2cc(Cl)ccc12 | 70 nM | 232% | – | 6.06 | 20 mg/kg/day | 0.32 | 5 mg/kg/day |
| CS(=O)(=O)Nc1ccc(Nc2c3ccccc3nc3cc(Cl)ccc23)cc1 | 50 nM | 53% | – | 6.89 | 65 mg/kg/day | 0.14 | 60 mg/kg/day |
| CS(=O)(=O)Nc1ccc(Nc2c3ccccc3nc3cc(N)ccc23)cc1 | 10 nM | 67% | – | 6.82 | 8.9 mg/kg/day | -0.18 | 8 mg/kg/day |
| COc1cc(NS(C)(=O)=O)ccc1Nc1c2ccccc2nc2cc(Br)ccc12 | 50 nM | 133% | – | 6.29 | 20 mg/kg/day | 0.34 | 4 mg/kg/day |
| COP(=O)(Nc1ccc(Nc2c3ccccc3nc3ccc(C)cc23)cc1)OC | 286 nM | 36% | ILS not obtained | 6.09 | 20 mg/kg/day | 0.43 | – |
| COc1cc(NS(C)(=O)=O)ccc1Nc1c2ccccc2nc2c(C)cccc12 | 30 nM | 172% | – | 6.03 | 20 mg/kg/day | 0.25 | 4 mg/kg/day |
| COc1cc(NP(=O)(OC)OC)ccc1Nc1c2ccccc2nc2ccccc12 | 70 nM | 67% | – | 5.64 | 8.9 mg/kg/day | 0.47 | 3.5 mg/kg/day |
| COP(=O)(Nc1ccc(Nc2c3ccccc3nc3cc(Br)ccc23)cc1)OC | 15 nM | 110% | – | 6.56 | 65 mg/kg/day | 0.47 | 20 mg/kg/day |
| COP(=O)(Nc1ccc(Nc2c3ccccc3nc3ccccc23)cc1)OC | 15 nM | 107% | – | 6.26 | 45 mg/kg/day | 0.34 | 15 mg/kg/day |
| COc1cccc2c(Nc3ccc(NP(=O)(OC)OC)cc3)c3ccccc3nc12 | 20 nM | 50% | – | 6.53 | 45 mg/kg/day | 0.33 | 45 mg/kg/day |

— ChEMBL document CHEMBL1122747, “Potential antitumor agents. 42. Structure-activity relationships for acridine-substituted dimethyl phosphoramidate derivatives of 9-anilinoacridine” (J Med Chem, 1984)
